Measurements as given in publication PMC8122083 (ACS infectious diseases, 2021).
≈ marks a conversion by molar mass, not a printed value. Where two headings read alike, the source gives them in different places.

Columns and labels:
H. pylori ATCC 43504 = assay: H. pylori IC50 dose response; type: cell-based; conditions: for IC50: Helicobacter pylori
H. pylori [1] = assay: H. pylori IC50 of high-throughput screening hits; type: cell-based; conditions: Helicobacter pylori, read-out: H. pylori IC50
H. pylori SS1 [2] = assay: H. pylori IC50 dose response; type: cell-based; conditions: for IC50: Helicobacter pylori, SS1, read-out: H. pylori SS1 pIC50 (converted)
Cytotoxicity assay = type: cell-based; conditions: human, FaDu cells
Procedure, shortened: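 FaDu cells, maintained per ATCC protocols, were seeded in EMEM with 10% FBS at 3 x 10^5 cells/ml and grown 24 h at 37°C, 5% CO2. Medium was replaced with two-fold serial dilutions of test compound in fresh medium for 72 h, then with FBS-free EMEM plus resazurin (final 0.15 mM) for 3-5 h. Fluorescence read at ex 540/em 590 nm. IC50 fitted from percent inhibition versus growth controls, converted to pIC50, and reported as mean ± S.E.M.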

H. pylori SS1 [3] = assay: ex vivo H. pylori infection model; set-up: species or system mouse; conditions: 0.6 μg/mL (1.6μM), 24 hours
H. pylori [4] = assay: H. pylori murine infection model; type: in vivo, mouse; conditions: compared to metronidazole control
Mouse pharmacokinetics = type: in vivo, mice
Solubility = type: physicochemical
[5] = tested on: panel of representative Gram-negative and Gram-positive species, including commensals; assay: MIC against panel of representative Gram-negative and Gram-positive species; type: cell-based
[6] = tested on: H. pylori HM-274 resistant isolates; assay: MIC of spontaneous resistant mutants of H. pylori HM-274; type: cell-based; conditions: two spontaneous mutants selected at twice the MIC of 28
H. pylori [7] = conditions: cited from earlier work
[8] = ATCC43504, read-out: H. pylori ATCC 43504 pIC50 (converted)

Row | Structure (SMILES) | IC50 (H. pylori ATCC 43504; [8]) | IC50 (H. pylori SS1 [2]) | IC50 at 72 h (Cytotoxicity assay) | IC50 (H. pylori ATCC 43504; ATCC43504) | MIC [5] | further results
1 | OCCCNc1ncnc2sc(-c3ccccc3)cc12 [Compound 1, 3-((6-phenylthieno[2,3-d]pyrimidin-4-yl)amino)propan-1-ol] | 1580 nM | 1580 nM | 126 µM | – | – | IC50 (H. pylori [1]): 1550 nM
2 | COc1ccc(C(CO)Nc2ncnc3sc(-c4ccccc4)cc23)cc1 (centres unmarked) [Compound 25, 2-(4-methoxyphenyl)-2-((6-phenylthieno[2,3-d]pyrimidin-4-yl)amino)ethan-1-ol] | 20 nM | 20 nM | 398 µM | 21 nM | ≥ 16 µg/mL | fold increase in potency (H. pylori ATCC 43504; ATCC 43504 (stated for both strains), lead compounds relative to hits): > 69 fold; effectiveness in ex vivo model (H. pylori SS1 [3]): highly effective; samples with colony counts below the limit of detection (H. pylori SS1 [3]; 10 samples): 6 of the 10; fold increase in potency (H. pylori SS1 [2]; SS1 (stated for both strains), lead compounds relative to hits): > 69 fold; efficacy in H. pylori murine infection model (H. pylori [4]; 25 mg/kg (IP)): did not show efficacy; efficacy in H. pylori murine infection model (H. pylori [4]; 50 mg/kg (IP)): did not show efficacy; efficacy in H. pylori murine infection model (H. pylori [4]; 50 mg/kg (PO)): did not show efficacy; exposure upon oral dosing (Mouse pharmacokinetics; mice, oral (PO), compared with IP): lower exposure; AUC (Mouse pharmacokinetics; mouse, plasma, ip, 50 mg/kg): 31900 ng·h/mL; solubility (Solubility): 1 µM (≈ 0.377 µg/mL)
3 | OC[C@H](Nc1ncnc2sc(-c3ccccc3)cc12)c1ccccc1 [Compound 28, (R)-2-phenyl-2-((6-phenylthieno[2,3-d]pyrimidin-4-yl)amino)ethan-1-ol] | 25.1 nM | 10 nM | < 20 µM | 23 nM | ≥ 16 µg/mL | MIC of resistant isolates relative to wildtype [6]: 8 fold
4 | COc1ccc([C@H](CN)Nc2ncnc3sc(-c4ccccc4)cc23)cc1F [Compound 31, (R)-1-(3-fluoro-4-methoxyphenyl)-N^1-(6-phenylthieno[2,3-d]pyrimidin-4-yl)ethane-1,2-diamine] | 3160 nM | 1000 nM | 50.1 µM | – | ≥ 16 µg/mL | fold increase in H. pylori IC50 on substituting hydroxyl for primary amine (H. pylori ATCC 43504; ATCC 43504, relative to 30): > 79 fold; fold increase in H. pylori IC50 on substituting hydroxyl for primary amine (H. pylori SS1 [2]; SS1, relative to 30): > 79 fold
5 | CC[C@H]1OC(=O)[C@H](C)[C@@H](O[C@H]2C[C@@](C)(OC)[C@@H](O)[C@H](C)O2)[C@H](C)[C@@H](O[C@@H]2O[C@H](C)C[C@H](N(C)C)[C@H]2O)[C@](C)(OC)C[C@@H](C)C(=O)[C@H](C)[C@@H](O)[C@]1(C)O [clarithromycin] | – | – | – | – | – | H. pylori minimum inhibitory concentration (MIC) (H. pylori [7]): 8 ng/mL
